Test results reported in ChEMBL document CHEMBL1156908, “Characterization of tunable piperidine and piperazine carbamates as inhibitors of endocannabinoid hydrolases” (J Med Chem, 2010).

What was measured:
[1] = biological target: T1, Fatty-acid amide hydrolase 1 (Mus musculus, UniProt O08914); test: Inhibition of FAAH in mouse brain membrane; assay type: cell membranes
T1 sequence (O08914 whole entry): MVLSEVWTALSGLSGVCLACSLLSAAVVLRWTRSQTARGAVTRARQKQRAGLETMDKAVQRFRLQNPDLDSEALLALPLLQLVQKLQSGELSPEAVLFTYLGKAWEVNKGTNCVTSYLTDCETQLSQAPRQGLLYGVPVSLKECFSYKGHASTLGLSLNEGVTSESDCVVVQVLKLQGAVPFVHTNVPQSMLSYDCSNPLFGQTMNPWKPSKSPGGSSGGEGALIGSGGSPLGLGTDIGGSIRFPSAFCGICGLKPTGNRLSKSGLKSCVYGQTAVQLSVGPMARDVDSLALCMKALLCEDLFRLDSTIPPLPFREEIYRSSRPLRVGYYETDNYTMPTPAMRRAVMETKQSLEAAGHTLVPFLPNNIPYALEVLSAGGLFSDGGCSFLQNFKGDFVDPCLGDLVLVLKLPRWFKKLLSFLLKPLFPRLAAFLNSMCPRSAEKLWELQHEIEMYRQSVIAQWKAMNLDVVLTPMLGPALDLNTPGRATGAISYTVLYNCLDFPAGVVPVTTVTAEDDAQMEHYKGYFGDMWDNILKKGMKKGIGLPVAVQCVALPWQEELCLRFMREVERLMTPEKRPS
Method in brief: (§1)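 Mouse brain membrane fraction (Dounce homogenized in PBS pH 7.5, 1,400 × g debris spin, 64,000 × g 45 min pellet, resuspended) at 1 mg/ml in PBS. Inhibitor preincubated 30 min at 37°C, then FP-rhodamine 1 μM final for 30 min at 25°C. SDS-PAGE with in-gel fluorescence scanning. IC50 from fitted integrated band intensities, mean of at least triplicates.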

Monoglyceride lipase = biological target: T2, Monoglyceride lipase (Mus musculus, UniProt O35678); test: Inhibition of MAGL in mouse brain membrane; assay type: cell membranes; method in brief: as §1
T2 sequence (O35678 whole entry): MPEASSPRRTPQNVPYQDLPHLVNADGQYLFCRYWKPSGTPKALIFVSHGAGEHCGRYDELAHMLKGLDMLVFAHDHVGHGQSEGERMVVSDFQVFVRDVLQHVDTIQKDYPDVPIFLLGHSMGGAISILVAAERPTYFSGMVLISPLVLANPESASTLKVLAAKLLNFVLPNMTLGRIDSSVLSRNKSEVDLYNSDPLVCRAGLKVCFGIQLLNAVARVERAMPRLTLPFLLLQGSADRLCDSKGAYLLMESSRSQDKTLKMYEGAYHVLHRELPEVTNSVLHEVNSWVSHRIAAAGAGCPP

[2] = biological target: T3, Monoacylglycerol lipase ABHD6 (Mus musculus, UniProt Q8R2Y0); test: Inhibition of ABHD6 in mouse brain membrane; assay type: cell membranes; method in brief: as §1
T3 sequence (Q8R2Y0 whole entry): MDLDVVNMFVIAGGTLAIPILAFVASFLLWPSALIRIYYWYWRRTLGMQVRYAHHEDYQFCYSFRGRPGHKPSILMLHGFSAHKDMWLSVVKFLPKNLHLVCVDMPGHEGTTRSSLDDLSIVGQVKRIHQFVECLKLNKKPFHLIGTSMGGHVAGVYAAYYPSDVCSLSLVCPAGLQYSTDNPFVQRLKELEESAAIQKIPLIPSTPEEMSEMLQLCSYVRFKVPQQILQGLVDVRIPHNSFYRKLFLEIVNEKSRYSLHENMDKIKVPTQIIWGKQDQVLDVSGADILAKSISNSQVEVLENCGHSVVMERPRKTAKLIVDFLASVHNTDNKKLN

Mus musculus = species on record: Mus musculus; test: Selectivity ratio of IC50 for mouse FAAH to IC50 for mouse MAGL
Method in brief: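 Competitive ABPP on mouse brain membrane proteome (Dounce-homogenized in PBS pH 7.5, 64,000 × g pellet, resuspended), diluted to 1 mg/ml in PBS. Inhibitor preincubated 30 min at 37°C, then FP-rhodamine 1 μM final for 30 min at 25°C. SDS-PAGE and in-gel fluorescence scanning. IC50s for FAAH and MAGL come from integrated band intensities, means of ≥3 runs; the ratio is taken from these.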

[3] = biological target: T4, Patatin-like phospholipase domain-containing protein 6 (Mus musculus, UniProt Q3TRM4); test: Inhibition of NTE in mouse brain membrane; assay type: cell membranes; method in brief: as §1
T4 sequence (Q3TRM4 whole entry): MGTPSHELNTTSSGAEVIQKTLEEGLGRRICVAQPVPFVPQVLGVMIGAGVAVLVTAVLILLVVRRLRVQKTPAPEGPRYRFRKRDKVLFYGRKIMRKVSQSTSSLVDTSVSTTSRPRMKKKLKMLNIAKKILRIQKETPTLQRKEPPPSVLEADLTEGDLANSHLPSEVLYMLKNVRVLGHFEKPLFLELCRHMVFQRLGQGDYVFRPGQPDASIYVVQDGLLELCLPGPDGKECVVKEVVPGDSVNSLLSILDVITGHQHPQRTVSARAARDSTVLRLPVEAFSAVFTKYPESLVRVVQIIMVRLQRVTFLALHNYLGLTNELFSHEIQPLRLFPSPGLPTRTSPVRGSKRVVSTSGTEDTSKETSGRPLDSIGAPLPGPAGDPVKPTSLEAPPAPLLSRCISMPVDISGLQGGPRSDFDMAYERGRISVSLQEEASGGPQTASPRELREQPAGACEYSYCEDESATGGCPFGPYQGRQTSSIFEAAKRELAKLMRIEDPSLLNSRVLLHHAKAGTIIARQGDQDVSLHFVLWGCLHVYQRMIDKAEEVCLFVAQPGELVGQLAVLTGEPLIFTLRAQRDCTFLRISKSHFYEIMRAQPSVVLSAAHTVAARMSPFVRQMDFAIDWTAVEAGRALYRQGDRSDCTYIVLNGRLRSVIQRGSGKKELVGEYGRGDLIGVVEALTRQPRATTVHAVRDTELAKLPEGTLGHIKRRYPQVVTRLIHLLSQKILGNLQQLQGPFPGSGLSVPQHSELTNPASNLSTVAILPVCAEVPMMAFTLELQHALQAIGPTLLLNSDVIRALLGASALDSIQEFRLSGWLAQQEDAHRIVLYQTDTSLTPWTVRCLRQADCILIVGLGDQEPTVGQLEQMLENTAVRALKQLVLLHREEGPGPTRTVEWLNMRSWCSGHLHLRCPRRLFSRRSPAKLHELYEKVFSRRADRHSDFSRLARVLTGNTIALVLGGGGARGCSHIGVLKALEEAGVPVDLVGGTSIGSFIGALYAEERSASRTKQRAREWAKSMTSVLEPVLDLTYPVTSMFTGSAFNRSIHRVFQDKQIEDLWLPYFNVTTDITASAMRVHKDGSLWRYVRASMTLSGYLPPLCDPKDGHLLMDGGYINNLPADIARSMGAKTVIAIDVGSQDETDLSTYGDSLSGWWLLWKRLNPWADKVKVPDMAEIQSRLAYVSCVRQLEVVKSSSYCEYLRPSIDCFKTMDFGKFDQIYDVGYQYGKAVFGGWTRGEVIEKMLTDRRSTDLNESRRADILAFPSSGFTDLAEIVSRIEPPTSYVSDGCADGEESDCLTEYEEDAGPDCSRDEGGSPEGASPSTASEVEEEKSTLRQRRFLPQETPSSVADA

[4] = biological target: T5, Patatin-like phospholipase domain-containing protein 6 (Mus musculus) (UniProt Q3TRM4); test: Inhibition of NTE in mouse brain membrane at 100 uM; assay type: cell membranes
T5 sequence (whole entry): T4 sequence (Q3TRM4 whole entry)
Method in brief: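 Competitive ABPP on mouse brain membrane proteome at 1 mg/ml in PBS. Inhibitor at 100 μM for 30 min at 37°C, then FP-rhodamine 1 μM final for 30 min at 25°C. SDS-PAGE and in-gel fluorescence scanning. Percent loss of NTE band labeling.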

Compound | IC50 [1] [nM] | IC50 (Monoglyceride lipase) [nM] | IC50 [2] [nM] | Ratio IC50 (Mus musculus) | IC50 [3] [nM] | inhibition [4] [%]
COc1ccc(C(O)(c2ccc(OC)cc2)C2CCN(C(=O)Oc3ccc([N+](=O)[O-])cc3)CC2)cc1 | 2660 | 40 | 2110 | 68 | – | –
COc1ccc(CN2CCN(C(=O)Oc3ccc([N+](=O)[O-])cc3)CC2)cc1 | 1050 | 1530 | 1270 | – | 480 | –
O=C(Oc1ccc([N+](=O)[O-])cc1)N1CCC(C(O)(c2ccc3ccccc3c2)c2ccc3ccccc3c2)CC1 | 4690 | 810 | 3430 | 6 | – | –
O=C(Oc1ccc([N+](=O)[O-])cc1)N1CCC(C(O)(c2ccccc2)c2ccccc2)CC1 | 4340 | 690 | 1100 | 6 | – | –
COc1ccc(C(O)(c2ccc(OC)c(OC)c2)C2CCN(C(=O)Oc3ccc([N+](=O)[O-])cc3)CC2)cc1OC | > 50000 | 1300 | 6960 | – | – | –
Cc1ccc(Oc2cccc(CN3CCN(C(=O)Oc4ccc([N+](=O)[O-])cc4)CC3)c2)cc1 | 40 | 500 | 1130 | – | 3000 | 70
O=C(Oc1ccc([N+](=O)[O-])cc1)N1CCN(Cc2ccc(-c3ccccc3)o2)CC1 | 20 | 90 | 220 | – | 250 | –
CN(CCC(c1ccccc1)c1ccccc1)C(=O)Oc1ccc([N+](=O)[O-])cc1 | > 50000 | > 50000 | > 50000 | – | – | –
O=C(Oc1ccc([N+](=O)[O-])cc1)N1CCN(Cc2ccc(-c3ccccc3)s2)CC1 | 40 | 50 | 220 | – | 80 | –
COc1cccc(C(O)(c2cccc(OC)c2)C2CCN(C(=O)Oc3ccc([N+](=O)[O-])cc3)CC2)c1 | 5830 | 560 | 460 | 10 | – | –
COc1cc(OCc2ccccc2)ccc1CN1CCN(C(=O)Oc2ccc([N+](=O)[O-])cc2)CC1 | 930 | 90 | 310 | – | 420 | –
O=C(Oc1ccc([N+](=O)[O-])cc1)N1CCN(Cc2ccc(-c3ccccc3)cc2)CC1 | 4600 | 15 | 1650 | – | 4270 | –
O=C(Oc1ccc([N+](=O)[O-])cc1)N1CCN(Cc2ccccc2-c2ccccc2)CC1 | 3570 | 670 | 2860 | – | 330 | –
O=C(Oc1ccc([N+](=O)[O-])cc1)N1CCN(Cc2ccc3ccccc3n2)CC1 | 1040 | 80 | 490 | – | 910 | –
CN(C)c1ccc(C(O)(c2ccc(N(C)C)cc2)C2CCN(C(=O)Oc3ccc([N+](=O)[O-])cc3)CC2)cc1 | 10500 | 2120 | 1020 | 5 | – | –
O=C(Oc1ccc([N+](=O)[O-])cc1)N1CCC2(CC1)OC2(c1ccccc1)c1ccccc1 | 5850 | 200 | 380 | 29 | – | –
COc1ccccc1C(O)(c1ccccc1OC)C1CCN(C(=O)Oc2ccc([N+](=O)[O-])cc2)CC1 | 15100 | 510 | 1100 | – | – | –
O=C(Oc1ccc([N+](=O)[O-])cc1)N1CCN(C(c2ccc(F)cc2)c2ccc(F)cc2)CC1 | 5410 | 200 | 900 | 27 | – | –
O=C(Oc1ccc([N+](=O)[O-])cc1)N1CCC(=C(c2ccccc2)c2ccccc2)CC1 | 3500 | 1390 | 1300 | 3 | – | –
O=C(Oc1ccc([N+](=O)[O-])cc1)N1CCN(Cc2cc(-c3ccccc3)cs2)CC1 | 280 | 10 | 1000 | – | 890 | –
CN(C(=O)Oc1ccc([N+](=O)[O-])cc1)C(c1ccccc1)c1ccccc1 | > 50000 | > 50000 | > 50000 | – | – | –
COc1ccc(C(O)(c2ccc(OC)cc2)C2CCN(C(=O)Oc3ccc([N+](=O)[O-])cc3)C2)cc1 (stereo not given) | > 50000 | > 50000 | > 50000 | – | – | –
O=C(Oc1ccc([N+](=O)[O-])cc1)N1CCN(C2c3ccccc3Oc3ccccc32)CC1 | 9000 | 6120 | 2120 | 2 | – | –
O=C(Oc1ccc([N+](=O)[O-])cc1)N1CCC(C(O)(c2ccc3c(c2)OCO3)c2ccc3c(c2)OCO3)CC1 | – | – | 3270 | – | – | –
COc1ccc(C(c2ccc(OC)cc2)C2CCN(C(=O)Oc3ccc([N+](=O)[O-])cc3)CC2)cc1 | 40100 | 73 | 550 | 549 | – | –
O=C(Oc1ccc([N+](=O)[O-])cc1)N1CCC(C(O)(c2ccc(Cl)cc2)c2ccc(Cl)cc2)CC1 | 3360 | 1100 | 180 | 3 | – | –
O=C(Oc1ccc([N+](=O)[O-])cc1)N1CCN(Cc2ccccc2)CC1 | 930 | 900 | 740 | – | 610 | –
O=C(Oc1ccc([N+](=O)[O-])cc1)N1CCN(Cc2ccc3ccccc3c2)CC1 | 380 | 70 | 150 | – | 1100 | –
